High-throughput results deposited in PubChem BioAssay by Johns Hopkins Ion Channel Center.
Only some compounds are listed: those with a hit (about 3.5% of all), similar ones and a draw of the others.
MrgX1 allo act: positive allosteric modulators of MrgX1, primary screen, HEK293 cells, Fluo-4 calcium flux | Mas-related G-protein coupled receptor member X1 (Homo sapiens), Q96LB2 | FDSS; stronger effect = higher value | B-score at 10 µM | actives 0.63% (n = 310,000) | AID 588675, 2011;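 active means plate-corrected calcium response at least 3 library SD above typical, normal starting fluorescence, not activating the receptor alone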;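 further: compound read alongside a low EC10 to EC30 dose of BAM8-22 agonist; peak minus trough fluorescence over baseline measured at the second addition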
Target sequence (Q96LB2 whole entry, looked up): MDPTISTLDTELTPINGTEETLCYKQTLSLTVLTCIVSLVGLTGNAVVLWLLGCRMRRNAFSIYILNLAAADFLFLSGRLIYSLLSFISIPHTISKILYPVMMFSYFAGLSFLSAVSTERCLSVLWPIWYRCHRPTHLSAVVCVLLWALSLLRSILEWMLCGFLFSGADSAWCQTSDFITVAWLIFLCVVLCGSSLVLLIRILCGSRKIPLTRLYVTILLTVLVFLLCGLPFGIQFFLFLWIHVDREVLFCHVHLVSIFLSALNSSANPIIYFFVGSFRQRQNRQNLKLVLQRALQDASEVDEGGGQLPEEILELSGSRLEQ
MrgX1 agonist: agonists of human MrgX1 receptor, primary screen, HEK293 cells, Fluo-4 calcium flux | Mas-related G-protein coupled receptor member X1 (Homo sapiens), Q96LB2 | Fluo-4 calcium fluorescence, agonist mode; stronger effect = higher value | B-score at 10 µM | actives 0.44% (n = 310,000) | AID 588627, 2011;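 active means calcium response B-score plate-corrected fluorescence ratio at least 3 library SD, with starting fluorescence B-score inside 5 SD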
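System: HEK293 cells stably expressing human MrgX1 receptor; Dosing: test compound in the initial addition of three; Schedule: overnight plating, then 30 min 37 °C plus 30 min room-temperature dye loading; Detection: kinetic calcium dye fluorescence, Fluo-4 NW; Controls: per-plate positive and negative controls for Z′ factor.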
MrgX1 antag: antagonists of human MrgX1 receptor, primary screen, HEK293 cells, Fluo-4 calcium flux; Mas-related G-protein coupled receptor member X1 (Homo sapiens), Q96LB2; BAM8-22 antagonism; stronger effect = lower value; B-score at 10 µM; actives 1.3% (n = 310,000); AID 588676, 2011;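 active means calcium-response B-score plate-corrected more than 3 library SD below zero, starting fluorescence within 5 deviations, no agonist response on first addition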;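 further: peak minus trough fluorescence over baseline after final BAM8-22 challenge near maximal dose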
RGS4 act: RGS4 potentiators or activators, primary screen, cell-based, HEK293 M3R inducible RGS4, calcium flux. actives 0.92% (n = 310,000). B-score at 10 µM. AID 463111, 2010. carbachol calcium flux Fluo4; stronger effect = lower value;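 active means B-score of the integrated calcium signal more than 4 SD below the library mean, with starting fluorescence not abnormally high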;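 further: negative B-score means reduced calcium response which marks RGS4 activation or potentiation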
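test system = HEK293 cells with stable M3R and inducible RGS4 | schedule = recording 10 s baseline at 1 Hz, 100 s post-agonist | technique = Fluo4-AM (2 µM) calcium-flux fluorescence, kinetic read | measure = Agonist-evoked peak-minus-minimum fluorescence over baseline, integrated ratio, B score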
RGS4 inh: RGS4 inhibitors, primary screen, cell-based, HEK293 M3R inducible RGS4, calcium flux; B-score at 10 µM; AID 463165, 2010; actives 0.45% (n = 310,000); Fluo-4 calcium flux; stronger effect = higher value; triggered by carbachol at its EC20; Regulator of G-protein signaling 4 (Homo sapiens), P49798;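 active means B-score, a plate-corrected calcium signal, over three deviations above library mean, with baseline fluorescence within five deviations of library mean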;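 further: RGS4 expression induced by doxycycline in cells with stable M3 receptor; B-score is computed from the integrated fluorescence ratio over baseline after carbachol; higher B-score means a larger calcium signal and so more RGS4 inhibition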
Target sequence (P49798 whole entry, looked up): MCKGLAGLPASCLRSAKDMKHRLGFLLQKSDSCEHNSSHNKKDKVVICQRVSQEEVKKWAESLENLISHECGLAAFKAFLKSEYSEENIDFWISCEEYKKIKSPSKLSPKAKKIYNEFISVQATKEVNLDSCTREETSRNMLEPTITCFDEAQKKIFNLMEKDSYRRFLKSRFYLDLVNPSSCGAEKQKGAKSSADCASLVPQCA
MrgX1 PAM conf: MrgX1 positive allosteric modulators, duplicate retest, confirmation, HEK293 cells, Fluo-4 calcium flux. activation (ratio percentage), % at 10 µM. shares compounds with MrgX1 allo act. AID 602413, 2012. actives 13% (n = 1,200). Fluo-4 calcium fluorescence, FDSS;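 active means ratio at least 3 SD above the weak peptide control, stable starting fluorescence, no direct agonism earlier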;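 further: compound followed by low BAM8-22 agonist challenge near EC20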
HEK293 Ca flux: nonspecific calcium signal in parental HEK293, confirmation, counter-screen for MrgX1 antagonist project, parental HEK293 cells, Fluo-4 calcium flux | shares compounds with MrgX1 antag | Fluo-4 calcium fluorescence, FDSS | fluorescence ratio F(max-min)/F0 at 10 µM | actives 2% (n = 4,000);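 active means duplicate-averaged calcium fluorescence ratio at least three times the standard deviation of buffer wells, a nonspecific response in parental cells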
HEK293 Ca counter: calcium response in parental HEK293 cells, primary screen, counter-screen for MrgX1 allosteric activator project, cell-based, Fluo-4 calcium flux, duplicate; shares compounds with MrgX1 antag; fluorescence ratio F(max-min)/F0 at 10 µM; Fluo-4 fluorescence ratio; stronger effect = higher value; actives 0.4% (n = 4,000); AID 624114, 2012;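 active means calcium fluorescence ratio, averaged over duplicates, at least 3 SD of the buffer-well ratio, meaning a nonspecific response in receptor-free cells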;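 further: untransfected parental HEK293 lacking MrgX1 used as counterscreen for MrgX1 allosteric activators; fluorescence change taken during the second addition on a kinetic imager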
HEK293 Ca cntr2: calcium response in parental HEK293 cells, primary screen, counter-screen for MrgX1 agonist project, cell-based, Fluo-4 calcium flux, duplicate, agonist mode | AID 624115, 2012 | shares compounds with MrgX1 antag | actives 8.7% (n = 4,000) | fluorescence ratio F(max-min)/F0 at 10 µM | Fluo-4 calcium fluorescence (FDSS); stronger effect = higher value;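 active means calcium fluorescence ratio at least three times the spread of buffer wells, meaning a non-specific response in parental cells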
Hits are given with their value; - = inactive; . = no result shown.

SMILES	MrgX1 allo act	MrgX1 agonist	MrgX1 antag	RGS4 act	RGS4 inh	MrgX1 PAM conf	HEK293 Ca flux	HEK293 Ca counter	HEK293 Ca cntr2
NS(=O)(=O)c1ccc(CNC(=O)Cc2c(F)cccc2Cl)cc1	-	-	-	-	-	.	.	.	.
COc1cc(/C=C2/C(=N)N3N=C(CC(=O)N4CCOCC4)SC3=NC2=O)ccc1OCc1ccccc1	19.4	-	-	-	-	12.1%	-	-	-
CC(=O)c1sc2nc(C)c3c(c2c1N)CCCC3	9.7	-	-	-	-	-	-	-	-
O=S(=O)(Nc1ncnc2scc(-c3ccc(F)cc3)c12)c1cc(F)ccc1F	12	-	-	-	-	-	-	-	-
O=C(N/N=C/c1ccccc1)c1[nH]c2ccc(Br)cc2c1-c1ccccc1	-	-	-	-	-	.	.	.	.
Cn1c(CN2CCCC2)nc2cc(NC(=O)c3ccc(Cl)cc3)ccc21	9	-	-	-	-	-	-	-	-
CC(C)(C)c1ccc(OCCC(=O)Nc2cccc(S(=O)(=O)N3CCCCC3)c2)cc1	-	-	-	-	-	.	.	.	.
Oc1ccc(N=Nc2ccc3ccccc3c2)cc1	-	-	-	-	-	.	.	.	.
Cc1ccc(S(=O)(=O)Cn2nnnc2C(C(C)C)N2CCSCC2)cc1 (stereo unspecified)	-	-	-	-	-	.	.	.	.
O=C(COC(=O)c1cc(Br)ccc1Cl)NC1CCCC1	8	-	-	-	-	-	-	-	-
CCn1ccnc1CN(C)Cc1c(C(=O)N2CCCCCCC2)nc2ccc(Cl)cn12	-	-	-	-	-	.	.	.	.
Cc1ccc(-n2c(CCc3ccccc3)n[nH]c2=S)cc1C	6.5	-	-	-	-	-	-	-	-
COc1cccc(CN2CC(C(=O)N(C)Cc3nc4ccc(F)cc4[nH]3)CCC2=O)c1 (stereo unspecified)	6.95	-	-	-	-	-	-	-	-
O=C(Nc1nc(-c2ccccc2)ns1)c1cccs1	7.5	-	-	-	-	2.7%	-	-	-
Cc1ccc(S(=O)(=O)N(C)CC(=O)N2CCN(Cc3ccccc3)CC2)cc1	-	-	-	-	-	.	.	.	.
COC(=O)CCCC1=CC2=C(c3ccccc3)C(=O)C(C)(OC(=O)C3CCCC3)C(=O)C2=CN1C1CCCCC1 (stereo unspecified)	-	-	-	-	-	.	.	.	.
CCNC(=O)CN1c2cccc3cccc(c23)S1(=O)=O	22	-	-	-	-	-	-	-	-
CC(Sc1ccccc1)C(=O)N1CCN(S(=O)(=O)c2cccc(Br)c2)CC1 (stereo unspecified)	-	-	-	-	-	.	.	.	.
O=C(CCC1CCN(Cc2ccccc2O)CC1)NC1CC1	8.11	-	-	-	-	-	-	-	-
O=C(O)c1cccc(NC(=S)NC(NC(=O)c2cccc([N+](=O)[O-])c2)C(Cl)(Cl)Cl)c1 (stereo unspecified)	-	-	-	-	-	.	.	.	.
Cc1cc(C)n(C(=O)c2ccc([N+](=O)[O-])cc2Cl)n1	-	-	-	-	-	.	.	.	.
O=c1[nH]c(/C=C/c2cccc([N+](=O)[O-])c2)c([N+](=O)[O-])c(=O)[nH]1	-	-	-	-	-	.	.	.	.
O=C(Nc1ccncc1Cl)c1ccncc1	-	-	-	-	-	.	.	.	.
COc1c(Cl)cccc1-c1cn2ccc(C)cc2n1	14.8	-	-	-	-	-	-	-	-
O=C(Nc1ccc(F)cc1F)c1ccco1	7.6	-	-	-	-	-	-	-	-
SMILES	MrgX1 allo act	MrgX1 agonist	MrgX1 antag	RGS4 act	RGS4 inh	MrgX1 PAM conf	HEK293 Ca flux	HEK293 Ca counter	HEK293 Ca cntr2
N#CCCn1nc(-c2ccc([N+](=O)[O-])cc2)cc1Nc1ccccc1NC(=O)C(F)(F)F	-	-	-	-	-	.	.	.	.
COCc1cc(Sc2ccc(Cl)cc2)nc(C)n1	8.4	-	-	-	-	-	-	-	-
O=C(CCl)N(c1ccccc1)c1ccccc1	.	.	.	-	-	.	.	.	.
COc1ccc(NC(C)(C)c2nnnn2-c2c(C)cccc2C)cc1	6.6	-	-	-	-	-	-	-	-
Cc1cccc(-n2cnc3cc(C(=O)N4CCc5ccccc54)ccc32)c1	7.52	-	-	-	-	-	-	-	-
CNS(=O)(=O)c1ccc(CCC(=O)N2CCN(c3ccccc3OC)CC2)cc1	11.5	-	-	-	-	-	-	-	-
CN(C)c1ccc(C=C2C(=O)OC(C)(C(C)(C)C)OC2=O)cc1 (stereo unspecified)	-	-	-	-	-	.	.	.	.
Cc1ccc(-n2c(COc3cccc(C)c3)n[nH]c2=S)cc1	11	-	-	-	-	-	-	-	-
O=C(Nc1ccc(F)cc1)C(=O)C1C(=O)Nc2ccccc21 (stereo unspecified)	6.6	-	-	-	-	-	-	-	-
COc1ccc(-n2nc(C)c3c(=O)c4c([nH]c32)CCCC4)cc1	-	-	-	-	-	.	.	.	.
CCC(=O)N(CCc1ccccc1)Cc1cc2cc(OC)ccc2[nH]c1=O	10.4	-	-	-	-	-	-	-	-
S=C(NCCCN1CCOCC1)Nc1cccc(Cl)c1	10.8	-	-	-	-	-	-	-	-
CCOC(=O)Nc1ccc2c(COC(=O)c3ccccc3O)cc(=O)oc2c1	-	-	-	-	-	.	.	.	.
C#CCSc1nnc(-c2ccc(C)cc2)o1	-	-	-	-	-	.	.	.	.
COc1ccc(-c2cc(C(=O)Nc3ccc(F)cc3F)no2)cc1	-	-	-	-	-	.	.	.	.
NC(=O)c1c(NC(=O)c2cccs2)sc2c1CCCCCC2	8.5	-	-	-	-	-	-	-	-
COc1cc(OC)c(C(=O)NCCCn2ccnc2)cc1OC	6.5	-	-	-	-	-	-	-	-
Nc1ncnc2nc(N3CCN(C(=O)c4ccccc4)CC3)[nH]c12	16.9	-	-	-	-	-	-	-	-
CC(C)N(C(C)C)S(=O)(=O)c1ccc(Cl)nc1	7.7	-	-	-	-	-	-	-	-
CC1(C)CC(=O)c2sc(NS(=O)(=O)c3ccccc3)nc2C1	12.9	-	-	-	-	-	-	-	-
